Key:
[1] = target: T1, WD repeat-containing protein 5 (Homo sapiens, UniProt P61964); test: Inhibition of 10mer-Thr-FAM probe binding to human WDR5 after 2 hrs by fluorescence polarization assay
[2] = Antiproliferative activity against human MV4-11 cells harboring MLL-AF4 fusion protein after 72 hrs by CCK8 assay; type: functional, cell-based; conditions: MV4-11, 72 h
[3] = Growth inhibition of human K562 cells after 7 days by MTS assay; type: functional, cell-based; conditions: K562, 168 h
Summary of the method: (§1)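 Proliferation assay in leukaemia cell lines with or without an MLL fusion. MV4-11 (MLL-AF4) gives an IC50 from concentration–response. K562 carries no MLL fusion protein; compounds are tested at a single 35 μM, reported as % remaining growth activity (IC50 where determined).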

[4] = Antiproliferative activity against human MV4-11 cells harboring MLL-AF4 fusion protein by CellTiter-Glo assay; type: functional, cell-based; summary of the method: as §1
[5] = target: T1, WD repeat-containing protein 5; test: Binding affinity to human WDR5 by isothermal titration calorimetry
[6] = target: MLL1/ASH2L/RBBP5/WDR5 complex (Homo sapiens, UniProt P61964+Q03164+Q15291+Q9UBL3); test: Inhibition of recombinant MLL1/ASH2L/RBBP5/WDR5 complex histone methyltransferase activity (unknown origin) by AlphaScreen assay; type: protein-complex assay

| SMILES | IC50 [1] [µM] | IC50 [2] [µM] | also measured |
| --- | --- | --- | --- |
| Cc1c(F)ccc(C(=O)Nc2cc([N+](=O)[O-])ccc2N2CCN(Cc3ccccc3)CC2)c1Cl | > 20 |  |  |
| CCC(CC)(NC(=O)C(C)C)C(=O)N[C@@H](CCCNC(=N)N)C(=O)NC1(C(=O)NC(c2ccc(F)cc2)c2ccc(F)cc2)CCCC1 |  |  | IC50 [3]: 37.8 µM; IC50 [4]: 25 µM |
| CN1CCN(c2ccc(-c3ccc(N)cc3)cc2NC(=O)c2cccc(N)c2)CC1 | > 20 |  |  |
| CC(=O)Nc1cc(C(=O)Nc2cc(-c3ccc(N)cc3)ccc2N2CCN(C)CC2)c(Cl)c(C)c1F | 3.19 |  |  |
| CC(=O)Nc1cc(C(=O)Nc2cc(-c3ccc([N+](=O)[O-])cc3)ccc2N2CCN(C)CC2)c(Cl)c(C)c1F | > 20 |  |  |
| COc1ccc(N2CCN(c3ccc([N+](=O)[O-])cc3NC(=O)c3ccc(F)c(C)c3Cl)CC2)cc1 | > 20 |  |  |
| Cc1c(F)ccc(C(=O)Nc2cc([N+](=O)[O-])ccc2N2CCN(c3ccc(F)cc3)CC2)c1Cl | > 20 |  |  |
| Cc1c(F)c(N)cc(C(=O)Nc2cc(-c3ccc(NC(=O)C4CCNCC4)cc3)ccc2N2CCN(C)CC2)c1Cl |  | 9.2 | Kd [5]: 0.0075 µM; IC50 [6]: 0.3 µM |
| Cc1c(F)ccc(C(=O)Nc2cc([N+](=O)[O-])ccc2NCCCn2ccnc2)c1Cl | > 20 |  |  |
| Cc1c(F)ccc(C(=O)Nc2cc([N+](=O)[O-])ccc2N2CCN(c3ccccn3)CC2)c1Cl | > 20 |  |  |

The remaining molecules from weak to strong by IC50 [1], led by results:

| IC50 [1] [µM] | SMILES | IC50 [2] [µM] | also measured |
| --- | --- | --- | --- |
| 0.285 | CN1CCN(c2ccc(-c3ccc([N+](=O)[O-])cc3)cc2NC(=O)c2cccc([N+](=O)[O-])c2)CC1 |  |  |
| 0.105 | Cc1c(F)c(N)cc(C(=O)Nc2cc(-c3ccc(NC(=O)CC(C)C)cc3)ccc2N2CCN(C)CC2)c1Cl | 3.9 |  |
| 0.0956 | Cc1c(F)c(N)cc(C(=O)Nc2cc(-c3ccc(NC(=O)C(C)C)cc3)ccc2N2CCN(C)CC2)c1Cl | 4.5 |  |
| 0.0815 | CCC(=O)Nc1ccc(-c2ccc(N3CCN(C)CC3)c(NC(=O)c3cc(N)c(F)c(C)c3Cl)c2)cc1 | 6.5 |  |
| 0.0804 | Cc1c(F)c(N)cc(C(=O)Nc2cc(-c3ccc(NC(=O)CCCNC(=O)OC(C)(C)C)cc3)ccc2N2CCN(C)CC2)c1Cl | 4.8 |  |
| 0.0779 | Cc1c(F)c(N)cc(C(=O)Nc2cc(-c3ccc(NC(=O)C(C)NC(=O)OC(C)(C)C)cc3)ccc2N2CCN(C)CC2)c1Cl (stereo not given) | 4.3 |  |
| 0.076 | CCCC(=O)Nc1ccc(-c2ccc(N3CCN(C)CC3)c(NC(=O)c3cc(N)c(F)c(C)c3Cl)c2)cc1 | 2.3 |  |
| 0.0758 | Cc1c(F)c(N)cc(C(=O)Nc2cc(-c3ccc(NC(=O)C4CC4)cc3)ccc2N2CCN(C)CC2)c1Cl | 4.8 |  |
| 0.0625 | Cc1c(F)c(N)cc(C(=O)Nc2cc(-c3ccc(NC(=O)CN)cc3)ccc2N2CCN(C)CC2)c1Cl | 13.2 |  |

Reference: ChEMBL document CHEMBL3875159, “High-affinity small molecular blockers of mixed lineage leukemia 1 (MLL1)-WDR5 interaction inhibit MLL1 complex H3K4 methyltransferase activity” (Eur J Med Chem, 2016)
